These results are taken from ChEMBL document CHEMBL2202967, “Synthesis, characterization and biological evaluation of ureidofibrate-like derivatives endowed with peroxisome proliferator-activated receptor activity” (J Med Chem, 2012).

Activity calls are given as the source filed them. No cut-off for these calls is given here.

The subject of data set [1] is Mus musculus. Put plainly: Increase in liver weight in high fat diet fed-induced obesity and insulin resistance C57Bl/6J mouse model at 100 mg/kg/day, po administered once daily for 2 weeks. It is filed as functional, organism-based.
In data set [2] the test system is Mus musculus. Put plainly: Induction of PPARalpha-mediated upregulation of Acadm mRNA expression in liver of high fat diet fed-induced obesity and insulin resistance C57Bl/6J mouse model at 100 mg/kg/day, po administered once daily for 2 weeks by real time qPCR analysis. The class given is functional, organism-based. An outline of the steps:
(§1)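 Livers came from mice fed a high-fat diet for 16 weeks, then gavaged once daily for 2 weeks in 0.5% hypromellose, and were snap-frozen at sacrifice. Total RNA was extracted with Trizol and cleaned up on RNeasy columns. 1 μg RNA was used for mRNA quantitation.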

Data set [3] has as its system Mus musculus. Nature of the data set: Induction of PPARalpha-mediated upregulation of Acadl mRNA expression in liver of high fat diet fed-induced obesity and insulin resistance C57Bl/6J mouse model at 100 mg/kg/day, po administered once daily for 2 weeks by real time qPCR analysis. The class given is functional, organism-based. The method in brief:
as §1

The test system of data set [4] is Mus musculus. Nature of the data set: Induction of PPARalpha-mediated upregulation of Acox1 mRNA expression in liver of high fat diet fed-induced obesity and insulin resistance C57Bl/6J mouse model at 100 mg/kg/day, po administered once daily for 2 weeks by real time qPCR analysis. The class given is functional, organism-based. The method in brief: as §1
(Real-time PCR tracks product formation cycle by cycle.)

The target in data set [5] is T1, Peroxisome proliferator-activated receptor delta (Homo sapiens, UniProt Q03181).
T1 sequence (Q03181 whole entry): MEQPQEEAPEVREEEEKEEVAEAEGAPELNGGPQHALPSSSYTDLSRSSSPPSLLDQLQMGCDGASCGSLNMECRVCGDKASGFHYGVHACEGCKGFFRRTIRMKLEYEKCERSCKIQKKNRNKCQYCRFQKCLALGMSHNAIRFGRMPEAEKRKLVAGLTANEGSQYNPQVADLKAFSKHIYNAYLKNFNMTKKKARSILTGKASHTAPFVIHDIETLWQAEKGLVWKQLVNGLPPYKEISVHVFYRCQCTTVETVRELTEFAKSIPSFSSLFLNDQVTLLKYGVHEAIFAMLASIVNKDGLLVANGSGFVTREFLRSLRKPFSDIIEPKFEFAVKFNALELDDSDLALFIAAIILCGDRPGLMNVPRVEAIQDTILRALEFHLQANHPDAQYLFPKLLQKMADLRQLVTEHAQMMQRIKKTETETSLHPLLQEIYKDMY
Nature of the data set: Agonist activity at human GAL4-fused PPARdelta ligand binding domain expressed in COS-1 cells after 20 hrs by luciferase reporter gene transactivation assay. It is filed as cell-based. Background: A reporter such as luciferase makes a cellular process visible.

For data set [6], the target named is T2, Peroxisome proliferator-activated receptor alpha (Homo sapiens, UniProt Q07869).
T2 sequence (Q07869 whole entry): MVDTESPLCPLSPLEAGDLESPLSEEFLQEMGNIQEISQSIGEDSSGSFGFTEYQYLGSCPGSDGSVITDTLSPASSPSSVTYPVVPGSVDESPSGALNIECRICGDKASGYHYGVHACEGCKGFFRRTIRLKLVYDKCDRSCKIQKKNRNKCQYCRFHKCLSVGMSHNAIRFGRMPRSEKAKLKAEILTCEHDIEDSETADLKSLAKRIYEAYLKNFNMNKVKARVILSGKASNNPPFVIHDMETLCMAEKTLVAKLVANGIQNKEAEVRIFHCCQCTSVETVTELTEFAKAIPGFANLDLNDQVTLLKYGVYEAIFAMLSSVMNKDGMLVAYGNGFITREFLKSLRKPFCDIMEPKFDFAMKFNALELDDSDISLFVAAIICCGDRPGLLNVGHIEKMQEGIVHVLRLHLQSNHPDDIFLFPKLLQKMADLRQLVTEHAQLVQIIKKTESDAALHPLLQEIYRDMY
Put plainly: Agonist activity at human GAL4-fused PPARalpha ligand binding domain expressed in HepG2 cells after 20 hrs by luciferase reporter gene transactivation assay. It is filed as cell-based. The method in brief: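 HepG2 cells in MEM with 10% heat-inactivated FBS, seeded at 10⁵ cells/well and transfected after 24 h by calcium phosphate. Plasmids: Gal4-PPARα LBD (30 ng), pGal5TKpGL3 luciferase reporter (100 ng) and pCMVβgal (250 ng). Ligands added 4 h post-transfection, for 20 h, in triplicate. Luciferase read in cell extracts, with β-galactosidase activity measured alongside; experiments repeated at least twice.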

Data set [7] deals with T3, Peroxisome proliferator-activated receptor gamma (Homo sapiens, UniProt P37231).
T3 sequence (P37231 whole entry): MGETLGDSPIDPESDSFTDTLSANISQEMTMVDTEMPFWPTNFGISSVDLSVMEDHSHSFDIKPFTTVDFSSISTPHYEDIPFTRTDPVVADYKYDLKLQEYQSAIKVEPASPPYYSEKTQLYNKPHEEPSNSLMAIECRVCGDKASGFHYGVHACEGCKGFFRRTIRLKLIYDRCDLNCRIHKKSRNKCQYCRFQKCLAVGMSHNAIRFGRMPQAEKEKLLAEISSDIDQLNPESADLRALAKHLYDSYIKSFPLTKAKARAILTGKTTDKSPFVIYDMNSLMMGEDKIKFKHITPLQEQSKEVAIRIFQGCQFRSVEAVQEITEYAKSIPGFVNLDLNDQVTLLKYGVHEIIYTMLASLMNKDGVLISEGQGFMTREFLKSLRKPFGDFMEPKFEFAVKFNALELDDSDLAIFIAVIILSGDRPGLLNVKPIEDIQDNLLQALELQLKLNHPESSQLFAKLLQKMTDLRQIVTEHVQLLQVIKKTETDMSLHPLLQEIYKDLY
Put plainly: Agonist activity at human GAL4-fused PPARgamma ligand binding domain expressed in HepG2 cells after 20 hrs by luciferase reporter gene transactivation assay. The class given is cell-based.

Data set [8] addresses T3, Peroxisome proliferator-activated receptor gamma. Put plainly: Binding affinity to PPARgamma ligand binding domain by isothermal titration calorimetry.
In data set [9] the target is T4, Peroxisome proliferator-activated receptor alpha (Homo sapiens) (UniProt Q07869).
T4 sequence (whole entry): T2 sequence (Q07869 whole entry)
Put plainly: Agonist activity at human GAL4-fused PPARalpha ligand binding domain expressed in HepG2 cells after 20 hrs by luciferase reporter gene transactivation assay relative to WY14643. The class given is cell-based. The method in brief: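 GAL4-human PPARα LBD chimera (30 ng) with Gal5-TK luciferase reporter (100 ng) and pCMVβgal (250 ng), calcium-phosphate transfected into HepG2 (MEM, 10% FBS) seeded 10⁵ cells/well. Ligands added 4 h post-transfection for 20 h, in triplicate. Luciferase read in cell extracts, normalised to β-galactosidase activity. Experiments repeated at least twice.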

In data set [10] the target is T5, Peroxisome proliferator-activated receptor gamma (Homo sapiens) (UniProt P37231).
T5 sequence (whole entry): T3 sequence (P37231 whole entry)
The settings on record: BL21-DE3.

The nature of data set [11]: Solubility of the compound in HEPES buffer. It is filed as physicochemical.
For data set [12], the system named is LoVo. Nature of the data set: Antitumor activity against human LoVo cells assessed as inhibition of cell proliferation after 1 day by MTT assay. The following applies: 24 h. The class given is functional, cell-based. An outline of the steps: (§2)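 MTT assay with 10,000 cells/well seeded on day 1. Ligands added on day 2 at 1, 5, 10, 50 and 100 μM, from 20 mM DMSO stocks, for 1 or 2 days. Six replicate wells per drug, untreated control column. IC50 is the concentration giving 0.5 fraction affected versus untreated controls, taken from dose–effect curves. Each experiment in triplicate.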
On the technique in general: Tetrazolium dyes change colour on reduction, which living cells bring about.

In data set [13] the test system is HCT-15. Nature of the data set: Antitumor activity against human HCT15 cells assessed as inhibition of cell proliferation after 1 day by MTT assay. The following applies: HCT-15, 24 h. It is filed as functional, cell-based. An outline of the steps:
as §2

Data set [14] concerns LoVo. Put plainly: Antitumor activity against human LoVo cells assessed as inhibition of cell proliferation after 2 days by MTT assay. It is filed as functional, cell-based. The settings on record: 48 h. The method in brief:
as §2

The subject of data set [15] is HCT-15. Put plainly: Antitumor activity against human HCT15 cells assessed as inhibition of cell proliferation after 2 days by MTT assay. It is filed as functional, cell-based. The following applies: HCT-15, 48 h. The method in brief:
as §2

For data set [16], the system named is HT-29. Put plainly: Induction of apoptosis in human HT-29 cells at IC50 by Annexin V-FITC/propidium iodide staining based flow cytometry. The settings on record: TDE = time-dependent effect. It is filed as functional, cell-based.
Data set [17] concerns HT-29. Nature of the data set: Antitumor activity against human HT-29 cells assessed as inhibition of cell proliferation after 2 days by MTT assay. The class given is functional, cell-based. The settings on record: HT-29, 48 h. An outline of the steps:
as §2

Data set [18] has as its system HT-29. Put plainly: Antitumor activity against human HT-29 cells assessed as inhibition of cell proliferation after 1 day by MTT assay. The class given is functional, cell-based. The following applies: HT-29, 24 h. The method in brief:
as §2

Data set [19] deals with Mus musculus. Nature of the data set: Reduction of body weight in high fat diet fed-induced obesity and insulin resistance C57Bl/6J mouse model at 10 mg/kg/day, po administered once daily for 2 weeks relative to control. The class given is functional. An outline of the steps:
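Male C57Bl/6J mice, 6 weeks old, on high-fat diet for 16 weeks. Then dosed once daily for 2 weeks by oral gavage in 0.5% hypromellose; doses chosen in a preliminary dose-finding study. Body weight measured at end of treatment versus HFD controls, 6 mice per group.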

In data set [20] the test system is Mus musculus. Nature of the data set: Reduction of visceral fat weight in high fat diet fed-induced obesity and insulin resistance C57Bl/6J mouse model at 10 mg/kg/day, po administered once daily for 2 weeks measured on day 12 by in vivo magnetic resonance imaging analysis. It is filed as functional, organism-based. An outline of the steps: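 Mice fed a high-fat diet for 16 weeks were gavaged daily for 2 weeks in 0.5% hypromellose. Under 1% isoflurane they were scanned at 4.7 T with sixteen 1 mm axial T1-weighted slices from kidneys to bladder. Visceral fat was expressed as percentage of total image area, 3 mice per group.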

Turning to `CC(C)OC(=O)C(C)(C)Oc1ccc(C(=O)c2ccc(Cl)cc2)cc1`, the outcome in data set [1], in data set [2], in [3] and in [4] was Active.
Turning to `CCCc1c(OCCCOc2ccc(OCC(=O)O)cc2)ccc(C(C)=O)c1O`, the EC50 in [5] (read-out: EC50) was 21 nM; in data set [6] (hepg2), “Not Active”; in [7] (hepg2) it was “Not Active”.
In data set [8], `CCCCCCCN(CCc1ccc(O[C@H](C)C(=O)O)cc1)c1nc2ccccc2o1` had an equilibrium dissociation constant (Kd) of 1500 nM. The Emax in [9] was 93%. Moreover, the concentration for a half-maximal effect (EC50) was determined as 130 nM in data set [5] (read-out: EC50), 25 nM in [6] (read-out: EC50) and 150 nM in data set [7] (read-out: EC50). In [10], this compound returned a deltaT of 2 °C.
As for `CCCCCCCN(CCc1ccc(O[C@H](Cc2ccccc2)C(=O)O)cc1)c1nc2ccccc2o1.NC1CCCCC1`, the solubility result in data set [11] is recorded as “Insoluble”. The results for the EC50 entry in data set [5] (cos-1), in [6] (read-out: EC50) and in data set [7] (read-out: EC50) were “Not Active”, 1720 nM and 2700 nM, respectively.
In the case of `Cc1c(C)c2c(c(C)c1O)CCC(C)(COc1ccc(CC3SC(=O)NC3=O)cc1)O2` (centres undefined) [TROGLITAZONE], the half-maximal inhibitory concentration (IC50) in data set [12] was greater than 100000 nM; in data set [13], greater than 100000 nM; in data set [14], 65000 nM; in data set [15] it was 50900 nM; in data set [17], 50000 nM; in data set [18] it was greater than 100000 nM. Also, the Activity entry in data set [16] is “tde”.
Turning to `CCCCCCCN(CCc1ccc(O[C@@H](Cc2ccccc2)C(=O)O)cc1)c1nc2ccccc2o1.NC1CCCCC1`, the solubility result in data set [11] is “Insoluble”. The concentration for a half-maximal effect (EC50) entry was “Not Active” in data set [5] (cos-1), “Not Active” in data set [6] (hepg2) and 1700 nM in data set [7] (read-out: EC50).
In the case of `CN(CCOc1ccc(CC2SC(=O)NC2=O)cc1)c1ccccn1` (centres undefined) [ROSIGLITAZONE], the inhibition entry in data set [19] and in [20] was “inactive” throughout. Besides, the Emax result in data set [9] was “inactive”. For the same compound, the EC50 entry in data set [6] (hepg2) was “Not Active”.
Compound `CCCCCCCN(CCc1ccc(O[C@@H](C)C(=O)O)cc1)c1nc2ccccc2o1` returned a Kd in [8] of 3300 nM. Further, in data set [9], the Emax was determined as 78%. Besides, the EC50 in data set [5] (read-out: EC50) is 850 nM; in data set [6] (read-out: EC50), 620 nM; in [7] (read-out: EC50), 2300 nM. The compound also showed a deltaT in data set [10] of 2 °C.
On to `Cc1cccc(Nc2cc(Cl)nc(SCC(=O)O)n2)c1C` [PIRINIXIC ACID], for which the EC50 result in data set [7] (hepg2) is listed as “Not Active”.
For the compound `CCCCCCCN(CCc1ccc(OCC(=O)O)cc1)c1nc2ccccc2o1`, in data set [8], binding was put at a Kd of 7700 nM. The compound also returned an Emax in data set [9] of 87%. Further, the values for the EC50 in [5] (read-out: EC50), in data set [6] (read-out: EC50) and in data set [7] (read-out: EC50) were 570 nM, 122 nM and 800 nM, respectively.

One may read the EC50 as the midpoint of the concentration-response curve. For orientation: Kd means the free concentration of one partner at which half of the binding sites on the other are occupied at equilibrium, for simple one-to-one binding. The term IC50 denotes the midpoint of a concentration-inhibition curve.
